From ChEMBL document CHEMBL4346670, “Discovery of Novel Janus Kinase (JAK) and Histone Deacetylase (HDAC) Dual Inhibitors for the Treatment of Hematological Malignancies” (J Med Chem, 2019)
The source made the active and inactive calls. The calls are words filed in the database; no cut-off is given here.

Key:
[1] = target: T1, Histone deacetylase (Homo sapiens) (UniProt Q13547+O15379+Q9UBN7+Q92769+Q9UQL6+Q8WUI4+Q9BY41+Q96DB2+P56524+Q9UKV0+Q969S8); test: Inhibition of HDAC in human HeLa nuclear extract at 10 uM using Boc-Lys(acetyl)-AMC as substrate preincubated for 5 mins followed by substrate addition and measured after 30 mins by fluorescence assay; format: cell-free
Method in brief: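 HeLa nuclear extract mixed with compound and held at 37 °C for 5 min. Boc-Lys(acetyl)-AMC added and incubated 30 min at 37 °C. Quenched with developer containing trypsin and trichostatin A, then 20 min at 37 °C. Fluorescence read at ex 390/em 460 nm; inhibition calculated relative to control wells.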

[2] = test system: HEL; test: Antiproliferative activity against HEL cells harboring JAK2 V617F mutant assessed as reduction in cell viability after 48 hrs by MTT assay; format: functional, cell-based; conditions: Homo sapiens
[3] = target: Histone deacetylase; test: Inhibition of HDAC in human HeLa nuclear extract using Boc-Lys(acetyl)-AMC as substrate preincubated for 5 mins followed by substrate addition and measured after 30 mins by fluorescence assay; format: cell-based
[4] = target: T2, Histone deacetylase 8 (Homo sapiens, UniProt Q9BY41); test: Inhibition of HDAC8 (unknown origin) using Boc-Lys(trifluoroacetyl)-AMC as substrate preincubated for 5 mins followed by substrate addition and measured after 30 mins by fluorescence assay
T2 sequence (Q9BY41 whole entry): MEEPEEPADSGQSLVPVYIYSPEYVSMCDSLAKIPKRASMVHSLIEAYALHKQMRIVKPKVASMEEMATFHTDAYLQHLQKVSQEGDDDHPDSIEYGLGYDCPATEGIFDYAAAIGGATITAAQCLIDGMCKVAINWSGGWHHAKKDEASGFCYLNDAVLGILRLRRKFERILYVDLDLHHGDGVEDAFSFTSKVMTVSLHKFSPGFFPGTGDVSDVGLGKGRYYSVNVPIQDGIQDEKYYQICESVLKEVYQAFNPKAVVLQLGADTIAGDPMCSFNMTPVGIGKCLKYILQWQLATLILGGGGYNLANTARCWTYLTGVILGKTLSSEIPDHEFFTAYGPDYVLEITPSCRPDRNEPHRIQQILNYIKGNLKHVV

[5] = target: Tyrosine-protein kinase JAK2 (Homo sapiens, UniProt O60674); test: Inhibition of recombinant human JAK2 using Ulight-CAGAGAIETDKEYYTVKD as substrate measured after 60 mins by LANCE assay
Tyrosine-protein kinase JAK2, sequence (O60674 whole entry): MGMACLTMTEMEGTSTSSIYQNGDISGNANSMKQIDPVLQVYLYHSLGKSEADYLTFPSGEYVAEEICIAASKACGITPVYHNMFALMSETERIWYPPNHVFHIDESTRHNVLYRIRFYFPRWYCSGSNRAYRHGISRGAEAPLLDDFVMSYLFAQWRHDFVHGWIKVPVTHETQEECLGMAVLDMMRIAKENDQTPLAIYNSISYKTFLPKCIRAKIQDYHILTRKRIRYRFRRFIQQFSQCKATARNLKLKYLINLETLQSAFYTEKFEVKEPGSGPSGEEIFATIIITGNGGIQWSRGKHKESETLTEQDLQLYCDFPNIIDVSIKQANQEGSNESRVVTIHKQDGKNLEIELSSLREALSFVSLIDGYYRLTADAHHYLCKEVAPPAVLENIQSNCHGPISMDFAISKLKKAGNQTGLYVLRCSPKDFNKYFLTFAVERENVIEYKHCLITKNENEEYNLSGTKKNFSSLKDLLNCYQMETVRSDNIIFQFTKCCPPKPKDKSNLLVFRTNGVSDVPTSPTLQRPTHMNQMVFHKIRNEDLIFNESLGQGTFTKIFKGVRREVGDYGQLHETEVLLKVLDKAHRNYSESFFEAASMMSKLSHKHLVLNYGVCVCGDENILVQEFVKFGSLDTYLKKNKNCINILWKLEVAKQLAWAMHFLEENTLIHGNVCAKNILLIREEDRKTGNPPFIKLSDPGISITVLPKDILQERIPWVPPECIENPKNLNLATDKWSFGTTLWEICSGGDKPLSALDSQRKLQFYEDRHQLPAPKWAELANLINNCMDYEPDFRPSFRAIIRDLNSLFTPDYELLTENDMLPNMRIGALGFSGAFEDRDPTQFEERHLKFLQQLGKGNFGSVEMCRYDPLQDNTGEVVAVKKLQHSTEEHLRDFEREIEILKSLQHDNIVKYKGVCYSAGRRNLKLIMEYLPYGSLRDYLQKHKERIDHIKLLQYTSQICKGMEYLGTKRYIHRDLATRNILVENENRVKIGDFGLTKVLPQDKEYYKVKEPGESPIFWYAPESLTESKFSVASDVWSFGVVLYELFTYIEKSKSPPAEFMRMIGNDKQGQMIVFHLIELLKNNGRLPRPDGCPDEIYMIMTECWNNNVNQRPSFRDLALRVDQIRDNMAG

[6] = target: T3, Histone deacetylase 2 (Homo sapiens, UniProt Q92769); test: Inhibition of HDAC2 (unknown origin) using Boc-Lys(acetyl)-AMC as substrate preincubated for 5 mins followed by substrate addition and measured after 30 mins by fluorescence assay
T3 sequence (Q92769 whole entry): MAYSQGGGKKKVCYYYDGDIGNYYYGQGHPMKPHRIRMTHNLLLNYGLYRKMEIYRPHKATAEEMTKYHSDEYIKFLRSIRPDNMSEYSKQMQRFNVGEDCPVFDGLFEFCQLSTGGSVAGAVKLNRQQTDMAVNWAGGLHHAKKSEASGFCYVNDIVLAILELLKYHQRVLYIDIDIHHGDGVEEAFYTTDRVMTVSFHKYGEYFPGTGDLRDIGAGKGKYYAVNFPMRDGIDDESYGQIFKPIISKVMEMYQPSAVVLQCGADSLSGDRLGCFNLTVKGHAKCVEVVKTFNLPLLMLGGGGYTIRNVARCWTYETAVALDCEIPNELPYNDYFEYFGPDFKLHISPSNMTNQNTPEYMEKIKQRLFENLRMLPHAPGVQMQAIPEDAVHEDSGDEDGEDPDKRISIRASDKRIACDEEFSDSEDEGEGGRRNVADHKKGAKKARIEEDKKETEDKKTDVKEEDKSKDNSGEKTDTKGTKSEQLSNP

[7] = test system: K562; test: Antiproliferative activity against human K562 cells assessed as reduction in cell viability after 48 hrs by MTT assay; format: functional, cell-based; conditions: K562, 48 h
[8] = target: T3, Histone deacetylase 2; conditions: A549, at 80 to 400 nM
[9] = target: T4, Protein deacetylase HDAC6 (Homo sapiens, UniProt Q9UBN7); test: Inhibition of HDAC6 (unknown origin) using Boc-Lys(acetyl)-AMC as substrate preincubated for 5 mins followed by substrate addition and measured after 30 mins by fluorescence assay
T4 sequence (Q9UBN7 whole entry): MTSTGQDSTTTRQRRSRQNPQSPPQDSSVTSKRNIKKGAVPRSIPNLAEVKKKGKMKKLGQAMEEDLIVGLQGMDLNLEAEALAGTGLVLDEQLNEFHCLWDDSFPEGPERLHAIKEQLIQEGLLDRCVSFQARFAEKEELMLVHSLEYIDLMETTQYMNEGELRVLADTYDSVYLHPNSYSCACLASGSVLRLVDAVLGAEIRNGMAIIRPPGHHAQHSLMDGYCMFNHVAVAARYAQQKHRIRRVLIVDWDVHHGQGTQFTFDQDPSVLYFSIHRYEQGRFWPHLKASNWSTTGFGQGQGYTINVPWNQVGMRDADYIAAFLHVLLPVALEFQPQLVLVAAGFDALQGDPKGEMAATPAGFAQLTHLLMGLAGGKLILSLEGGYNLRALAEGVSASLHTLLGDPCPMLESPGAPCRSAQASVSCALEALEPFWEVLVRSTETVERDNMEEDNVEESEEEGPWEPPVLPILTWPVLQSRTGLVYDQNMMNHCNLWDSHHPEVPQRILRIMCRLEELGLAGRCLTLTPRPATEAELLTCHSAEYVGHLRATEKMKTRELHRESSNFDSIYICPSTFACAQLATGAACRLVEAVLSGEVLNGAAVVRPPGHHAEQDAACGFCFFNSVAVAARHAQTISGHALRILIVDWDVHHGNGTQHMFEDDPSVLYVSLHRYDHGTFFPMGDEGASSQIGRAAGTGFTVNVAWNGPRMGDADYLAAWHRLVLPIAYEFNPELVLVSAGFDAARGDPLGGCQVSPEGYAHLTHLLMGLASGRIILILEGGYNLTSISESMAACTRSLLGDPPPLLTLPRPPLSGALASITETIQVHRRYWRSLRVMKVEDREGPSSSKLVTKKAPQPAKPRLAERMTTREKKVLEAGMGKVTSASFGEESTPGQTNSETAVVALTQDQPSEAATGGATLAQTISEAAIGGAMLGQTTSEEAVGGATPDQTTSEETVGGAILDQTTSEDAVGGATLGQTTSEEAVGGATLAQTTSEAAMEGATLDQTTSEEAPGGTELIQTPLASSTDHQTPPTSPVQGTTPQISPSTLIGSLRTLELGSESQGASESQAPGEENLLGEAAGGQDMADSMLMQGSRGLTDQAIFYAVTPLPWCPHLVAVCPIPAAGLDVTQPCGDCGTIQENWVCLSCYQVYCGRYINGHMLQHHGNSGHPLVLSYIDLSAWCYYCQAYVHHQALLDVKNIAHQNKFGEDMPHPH

[10] = test system: Jurkat; test: Antiproliferative activity against human Jurkat cells assessed as reduction in cell viability after 48 hrs by MTT assay; format: functional, cell-based
[11] = test system: MOLT-4; test: Antiproliferative activity against human MOLT4 cells assessed as reduction in cell viability after 48 hrs by MTT assay; format: functional, cell-based; conditions: MOLT-4, 48 h
Method in brief: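 Cells kept in RPMI1640 with 10% FBS at 37 °C, 5% CO2. Seeded and grown for 12 h, then exposed to a range of compound concentrations for 48 h. 0.5% MTT added for 4 h, formazan dissolved in DMSO, absorbance read at 570 nm.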

[12] = target: T1, Histone deacetylase (Homo sapiens); test: Potency index, ratio of SAHA IC50 to test compound IC50 for inhibition of HDAC in human HeLa cell nuclear extract; format: cell-based
Method in brief: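 HeLa cell nuclear extract was incubated with serial concentrations of compound for 5 min at 37 °C. Boc-Lys(acetyl)-AMC substrate was added for 30 min at 37 °C, then developer containing trypsin and TSA for 20 min. Fluorescence was read at ex 390/em 460 nm against control wells.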

[13] = target: Non-receptor tyrosine-protein kinase TYK2 (Homo sapiens, UniProt P29597); test: Inhibition of recombinant human TYK2 using Ulight-CAGAGAIETDKEYYTVKD as substrate measured after 60 mins by LANCE assay
Non-receptor tyrosine-protein kinase TYK2, sequence (P29597 whole entry): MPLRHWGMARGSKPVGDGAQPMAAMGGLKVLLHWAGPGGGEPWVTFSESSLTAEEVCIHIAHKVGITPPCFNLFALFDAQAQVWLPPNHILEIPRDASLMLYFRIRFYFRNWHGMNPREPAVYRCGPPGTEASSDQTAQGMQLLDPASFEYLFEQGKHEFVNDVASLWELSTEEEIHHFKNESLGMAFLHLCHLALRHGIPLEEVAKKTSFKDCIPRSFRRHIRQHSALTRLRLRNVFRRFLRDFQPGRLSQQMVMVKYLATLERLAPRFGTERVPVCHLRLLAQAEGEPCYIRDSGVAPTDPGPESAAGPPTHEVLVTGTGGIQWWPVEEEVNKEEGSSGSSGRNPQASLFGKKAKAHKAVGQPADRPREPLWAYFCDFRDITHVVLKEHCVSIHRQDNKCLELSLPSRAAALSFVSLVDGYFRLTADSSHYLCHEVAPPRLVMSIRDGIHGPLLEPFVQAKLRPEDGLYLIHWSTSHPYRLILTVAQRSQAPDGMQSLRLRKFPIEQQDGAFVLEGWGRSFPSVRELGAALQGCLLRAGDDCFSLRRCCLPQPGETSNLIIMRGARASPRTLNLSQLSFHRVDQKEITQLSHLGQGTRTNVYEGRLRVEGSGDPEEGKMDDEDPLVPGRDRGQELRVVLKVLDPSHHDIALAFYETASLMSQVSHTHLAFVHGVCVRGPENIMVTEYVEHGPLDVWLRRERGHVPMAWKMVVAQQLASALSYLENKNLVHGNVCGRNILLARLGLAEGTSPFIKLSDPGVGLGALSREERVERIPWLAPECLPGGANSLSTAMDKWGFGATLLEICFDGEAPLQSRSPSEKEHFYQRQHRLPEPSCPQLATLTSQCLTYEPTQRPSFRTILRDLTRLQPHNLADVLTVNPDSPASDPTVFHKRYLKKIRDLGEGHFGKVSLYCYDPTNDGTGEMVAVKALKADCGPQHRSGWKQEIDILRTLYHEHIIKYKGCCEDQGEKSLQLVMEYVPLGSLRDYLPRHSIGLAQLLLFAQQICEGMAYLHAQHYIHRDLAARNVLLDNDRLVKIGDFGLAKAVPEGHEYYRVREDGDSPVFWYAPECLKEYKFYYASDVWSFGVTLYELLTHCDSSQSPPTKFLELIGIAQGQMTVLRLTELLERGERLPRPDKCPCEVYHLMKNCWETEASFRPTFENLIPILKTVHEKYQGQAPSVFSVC
Method in brief: (§1)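 Human recombinant JAK enzyme assays run by a contract lab. IC50 was taken from a non-linear curve fit, with all parameters allowed to float. Assays were run in replicate (n>2) and reported as mean ± SD.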

[14] = target: Tyrosine-protein kinase JAK1 (Homo sapiens, UniProt P23458); test: Inhibition of recombinant human JAK1 using Ulight-CAGAGAIETDKEYYTVKD as substrate measured after 60 mins by LANCE assay; method in brief: as §1
Tyrosine-protein kinase JAK1, sequence (P23458 whole entry): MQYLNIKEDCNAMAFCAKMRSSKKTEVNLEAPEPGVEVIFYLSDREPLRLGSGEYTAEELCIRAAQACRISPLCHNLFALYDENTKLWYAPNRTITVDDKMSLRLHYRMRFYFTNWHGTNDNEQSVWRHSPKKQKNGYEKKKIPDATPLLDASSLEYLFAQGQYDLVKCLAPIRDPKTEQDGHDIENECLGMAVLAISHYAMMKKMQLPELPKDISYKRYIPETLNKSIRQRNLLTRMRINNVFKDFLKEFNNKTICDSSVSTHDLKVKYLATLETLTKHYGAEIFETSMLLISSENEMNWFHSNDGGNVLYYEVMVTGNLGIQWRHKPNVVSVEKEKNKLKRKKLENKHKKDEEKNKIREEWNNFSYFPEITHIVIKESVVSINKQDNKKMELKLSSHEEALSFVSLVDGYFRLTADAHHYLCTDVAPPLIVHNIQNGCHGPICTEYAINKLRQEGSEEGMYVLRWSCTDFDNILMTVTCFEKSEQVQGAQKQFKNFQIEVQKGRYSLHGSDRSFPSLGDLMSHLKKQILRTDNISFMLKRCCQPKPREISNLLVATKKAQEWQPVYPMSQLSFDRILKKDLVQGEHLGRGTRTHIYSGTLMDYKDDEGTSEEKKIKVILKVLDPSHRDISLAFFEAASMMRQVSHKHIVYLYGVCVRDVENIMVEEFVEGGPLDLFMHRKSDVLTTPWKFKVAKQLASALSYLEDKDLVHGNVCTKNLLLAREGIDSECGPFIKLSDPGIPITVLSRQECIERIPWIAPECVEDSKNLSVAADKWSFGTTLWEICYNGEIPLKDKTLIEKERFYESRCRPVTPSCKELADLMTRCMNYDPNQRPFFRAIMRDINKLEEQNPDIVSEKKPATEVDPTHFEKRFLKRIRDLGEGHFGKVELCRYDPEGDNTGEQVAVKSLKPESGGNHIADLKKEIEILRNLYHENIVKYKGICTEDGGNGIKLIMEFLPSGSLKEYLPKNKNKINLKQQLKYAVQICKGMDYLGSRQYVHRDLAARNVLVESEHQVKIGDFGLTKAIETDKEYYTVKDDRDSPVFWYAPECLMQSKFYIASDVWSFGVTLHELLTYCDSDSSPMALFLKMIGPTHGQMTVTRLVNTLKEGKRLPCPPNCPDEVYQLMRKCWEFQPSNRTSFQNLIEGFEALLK

[15] = target: T5, Tyrosine-protein kinase JAK3 (Homo sapiens, UniProt P52333); test: Inhibition of recombinant human JAK3 using Ulight-CAGAGAIETDKEYYTVKD as substrate measured after 60 mins by LANCE assay
T5 sequence (P52333 whole entry): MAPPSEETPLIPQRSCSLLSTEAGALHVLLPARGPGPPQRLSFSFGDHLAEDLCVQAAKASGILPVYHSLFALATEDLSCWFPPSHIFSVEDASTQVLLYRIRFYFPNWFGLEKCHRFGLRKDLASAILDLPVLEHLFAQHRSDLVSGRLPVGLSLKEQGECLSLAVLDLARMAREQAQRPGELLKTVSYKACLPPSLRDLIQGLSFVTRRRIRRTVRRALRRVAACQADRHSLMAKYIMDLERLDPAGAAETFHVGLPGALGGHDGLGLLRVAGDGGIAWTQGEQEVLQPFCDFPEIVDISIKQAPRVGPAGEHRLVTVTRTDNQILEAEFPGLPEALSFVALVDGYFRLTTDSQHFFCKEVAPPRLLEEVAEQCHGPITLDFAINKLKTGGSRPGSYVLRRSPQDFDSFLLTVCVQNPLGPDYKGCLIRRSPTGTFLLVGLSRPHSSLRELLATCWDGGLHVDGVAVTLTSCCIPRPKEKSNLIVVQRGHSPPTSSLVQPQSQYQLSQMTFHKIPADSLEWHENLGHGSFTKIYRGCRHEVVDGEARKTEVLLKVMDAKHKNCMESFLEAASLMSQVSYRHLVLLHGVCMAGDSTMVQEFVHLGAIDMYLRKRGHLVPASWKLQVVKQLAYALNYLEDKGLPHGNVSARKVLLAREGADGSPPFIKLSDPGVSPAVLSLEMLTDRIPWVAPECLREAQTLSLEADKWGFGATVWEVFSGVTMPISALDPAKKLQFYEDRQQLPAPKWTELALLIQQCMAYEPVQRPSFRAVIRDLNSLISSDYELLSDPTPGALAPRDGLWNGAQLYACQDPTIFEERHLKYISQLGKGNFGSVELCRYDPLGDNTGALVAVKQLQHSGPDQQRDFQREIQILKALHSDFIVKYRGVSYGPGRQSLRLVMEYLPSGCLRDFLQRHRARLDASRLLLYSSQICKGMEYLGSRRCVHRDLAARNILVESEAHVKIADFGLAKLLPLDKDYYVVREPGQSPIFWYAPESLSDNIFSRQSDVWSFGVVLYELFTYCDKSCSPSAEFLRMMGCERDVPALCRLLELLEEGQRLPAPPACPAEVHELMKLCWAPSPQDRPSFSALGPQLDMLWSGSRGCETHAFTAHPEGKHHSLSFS

Compound | inhibition [1] | IC50 [3] [nM] | IC50 [4] [nM] | IC50 [5] [nM] | IC50 [6] [nM] | IC50 [7] [nM] | inhibition [8] | IC50 [9] [nM] | IC50 [10] [nM] | IC50 [11] [nM] | Ratio IC50 [12] | IC50 [13] [nM] | IC50 [14] [nM] | IC50 [15] [nM] | IC50 [2] [nM]
Clc1cccc(Nc2nc(Nc3cn[nH]c3)ncc2Cl)c1 | inactive | – | – | – | – | – | – | – | – | – | – | – | – | – | –
CNc1nc(Nc2cnn(CCCCCCC(=O)NO)c2)ncc1Cl | – | 15 | 4070 | 36 | 190 | 590 | Active | 29 | 70 | 110 | – | – | – | – | 100
O=C(CCCCCCn1cc(Nc2ncc(Cl)c(Nc3ccc(F)cc3)n2)cn1)NO | – | 3 | – | 15 | – | 500 | – | – | 120 | 220 | > 50 | – | – | – | 210

Continued, in another order:

inhibition [1] | IC50 [3] [nM] | IC50 [4] [nM] | IC50 [5] [nM] | IC50 [6] [nM] | IC50 [7] [nM] | inhibition [8] | IC50 [9] [nM] | IC50 [10] [nM] | IC50 [11] [nM] | Ratio IC50 [12] | IC50 [13] [nM] | IC50 [14] [nM] | IC50 [15] [nM] | Compound | IC50 [2] [nM]
– | 3 | – | 10 | – | 620 | – | – | 130 | 170 | > 50 | – | – | – | COc1ccc(Nc2nc(Nc3cnn(CCCCCCC(=O)NO)c3)ncc2Cl)cc1 | 210
– | 2 | – | 14 | – | 320 | – | – | 100 | 120 | > 50 | 94 | 10 | 7.6 | O=C(CCCCCCn1cc(Nc2ncc(Cl)c(Nc3ccc(Cl)cc3)n2)cn1)NO | 120
